# The source made the active and inactive calls.
# Legend:
# Mus musculus [1] = assay: Antinociceptive activity in sc dosed mouse after 5 mins by tail flick test; type: functional
# Procedure, shortened: (§1)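 Mice, tail-flick by the D'Amour–Smith method. Baseline latency 2–4 s, 10 s cutoff. Tested 5 min after s.c. injection. Response expressed as %MPE = (test−control)/(10−control)×100. 8–12 mice per dose, at least four doses per dose-response curve.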
# Mus musculus [2] = assay: Effect on rectal body temperature in sc dosed mouse assessed as change in temperature after 30 mins by inducible hypothermia test; type: functional; conditions: 0.5 h
# Procedure, shortened: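 Rectal temperature measured in mice with a thermistor probe inserted 24 mm, read before and 30 min after s.c. saline or analogue. Change from pre-treatment value calculated for each mouse.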
# Mus musculus [3] = assay: Inhibition of nicotine-induced antinociception in sc dosed mouse assessed as tail withdrawal latency after 5 mins by tail flick test; type: functional
# [4] = molecular target: Neuronal acetylcholine receptor subunit alpha-7 (Rattus norvegicus, UniProt Q05941); assay: Displacement of [3H]iodo-MLA from alpha7 nAChR in rat cerebral cortex after 2 hrs by scintillation counting; type: tissue-based
# Procedure, shortened: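 Washed rat cerebral cortex homogenate (3 mg wet weight) in Tris pH 7.4 buffer with salts. 2 h on ice. Nonspecific binding defined with 300 µM (−)-nicotine. Filtered onto BSA-soaked GF/B, then microplate scintillation counting.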
# Rattus norvegicus = species: Rattus norvegicus; assay: Selectivity ratio of Ki for rat alpha7 nAChR to Ki for rat alpha4beta2 nAChR
# [5] = molecular target: Neuronal acetylcholine receptor; alpha4/beta2 (Rattus norvegicus, UniProt P09483+P12390); assay: Displacement of [3H]epibatidine from alpha4beta2 nAChR in rat cerebral cortex after 4 hrs by scintillation counting; type: tissue-based
# Procedure, shortened: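 Rat cerebral cortex homogenate (3 mg wet weight, washed three times) in 50 mM Tris pH 7.4 with NaCl, KCl, CaCl2, MgCl2. 4 h at room temperature. Filtration onto polyethylenimine-soaked GF/B, scintillation counting. Ki from IC50 by Cheng-Prusoff.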
# Mus musculus [6] = assay: Antinociceptive activity in sc dosed mouse assessed as reaction time taken to jump or lick paw after 5 mins by hot plate test; type: functional
# Procedure, shortened: (§2)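 Mice placed in a glass cylinder on a 55.0 °C hot plate. Two control latencies taken at least 10 min apart; normal latency 8–12 s. Jump or paw lick scored. Tested 5 min after s.c. injection, eight mice per dose. %MPE calculated against a 40 s maximum.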
# Mus musculus [7] = assay: Effect on locomotory activity in sc dosed mouse assessed as change in spontaneous activity after 5 mins by photocell interruption readings; type: functional
# Procedure, shortened: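 Mice placed in photocell activity cages 5 min after s.c. saline or analogue. Beam interruptions recorded over the next 10 min and expressed as photocell interruption counts.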
# Mus musculus [8] = assay: Inhibition of nicotine-induced antinociception in sc dosed mouse assessed as reaction time taken to jump or lick paw after 5 mins by hot plate test; type: functional
# Mus musculus [9] = assay: Inhibition of nicotine-induced antinociception in mouse assessed as reaction time taken to jump or lick paw at 100 ug/kg after 5 mins by hot plate test; type: functional
# Mus musculus [10] = assay: Antinociceptive activity in mouse assessed as reaction time taken to jump or lick paw at 2 mg/kg, sc after 5 mins by hot plate test; type: functional; conditions: route subcutaneous; procedure, shortened: as §2
# Mus musculus [11] = assay: Antinociceptive activity in mouse at 2 mg/kg, sc after 5 mins by tail flick test; type: functional; conditions: route subcutaneous; procedure, shortened: as §1
# Mus musculus [12] = assay: Inhibition of nicotine-induced antinociception in mouse assessed as reaction time taken to jump or lick paw at 10000 ug/kg after 5 mins by hot plate test; type: functional
# Mus musculus [13] = assay: Inhibition of nicotine-induced antinociception in mouse assessed as reaction time taken to jump or lick paw at 200 ug/kg after 5 mins by hot plate test; type: functional
# Mus musculus [14] = assay: Inhibition of nicotine-induced antinociception in mouse assessed as reaction time taken to jump or lick paw at 50 ug/kg after 5 mins by hot plate test; type: functional
# [15] = Mus musculus, Tail, sc, 5 min, read-out: ED50
# Sequence of Neuronal acetylcholine receptor; alpha4/beta2 (P09483 whole entry): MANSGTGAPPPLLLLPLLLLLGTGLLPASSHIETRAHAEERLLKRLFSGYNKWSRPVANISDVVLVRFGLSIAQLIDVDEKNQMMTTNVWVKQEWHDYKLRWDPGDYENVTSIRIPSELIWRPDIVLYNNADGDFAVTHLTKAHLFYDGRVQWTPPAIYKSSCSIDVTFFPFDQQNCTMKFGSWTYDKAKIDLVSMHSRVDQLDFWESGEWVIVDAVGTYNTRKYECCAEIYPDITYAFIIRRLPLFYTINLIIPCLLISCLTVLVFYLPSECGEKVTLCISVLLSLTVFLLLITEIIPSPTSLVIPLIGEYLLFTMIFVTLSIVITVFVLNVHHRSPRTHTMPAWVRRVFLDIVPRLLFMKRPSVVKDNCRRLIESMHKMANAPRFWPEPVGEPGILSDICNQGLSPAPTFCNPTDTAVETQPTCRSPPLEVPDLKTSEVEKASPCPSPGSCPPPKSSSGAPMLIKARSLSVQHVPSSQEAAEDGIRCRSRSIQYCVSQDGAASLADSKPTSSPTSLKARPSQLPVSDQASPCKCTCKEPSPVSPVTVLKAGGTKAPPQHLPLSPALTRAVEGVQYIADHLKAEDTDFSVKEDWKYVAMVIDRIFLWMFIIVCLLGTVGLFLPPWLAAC
# Sequence of Neuronal acetylcholine receptor; alpha4/beta2 (P12390 whole entry): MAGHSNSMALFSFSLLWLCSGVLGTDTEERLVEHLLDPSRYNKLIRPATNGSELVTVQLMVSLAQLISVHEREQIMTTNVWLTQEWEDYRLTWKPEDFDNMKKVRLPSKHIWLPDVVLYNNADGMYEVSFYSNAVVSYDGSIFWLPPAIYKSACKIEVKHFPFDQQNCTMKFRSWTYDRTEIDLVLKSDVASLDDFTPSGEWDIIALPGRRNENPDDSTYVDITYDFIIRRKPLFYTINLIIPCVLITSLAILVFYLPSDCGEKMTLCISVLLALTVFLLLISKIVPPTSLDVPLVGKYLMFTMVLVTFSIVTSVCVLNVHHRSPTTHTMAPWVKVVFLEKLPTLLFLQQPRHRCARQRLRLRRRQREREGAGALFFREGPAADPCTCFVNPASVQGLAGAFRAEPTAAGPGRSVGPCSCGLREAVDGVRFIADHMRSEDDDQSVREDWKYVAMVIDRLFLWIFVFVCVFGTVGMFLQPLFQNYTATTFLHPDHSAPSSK
# Sequence of Neuronal acetylcholine receptor subunit alpha-7 (Q05941 whole entry): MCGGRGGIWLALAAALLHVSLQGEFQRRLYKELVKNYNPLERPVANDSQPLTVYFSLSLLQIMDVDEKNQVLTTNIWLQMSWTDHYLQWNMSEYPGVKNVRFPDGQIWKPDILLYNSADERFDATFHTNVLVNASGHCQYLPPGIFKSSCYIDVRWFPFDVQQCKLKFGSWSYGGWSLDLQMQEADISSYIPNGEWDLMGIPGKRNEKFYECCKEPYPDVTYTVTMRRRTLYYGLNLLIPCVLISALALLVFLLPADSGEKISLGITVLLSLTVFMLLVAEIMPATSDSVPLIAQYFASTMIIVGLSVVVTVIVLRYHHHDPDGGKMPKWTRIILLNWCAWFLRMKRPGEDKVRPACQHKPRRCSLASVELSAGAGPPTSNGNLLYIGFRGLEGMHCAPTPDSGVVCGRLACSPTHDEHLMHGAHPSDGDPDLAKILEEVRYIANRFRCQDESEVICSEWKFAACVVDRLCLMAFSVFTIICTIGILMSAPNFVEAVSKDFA
SMILES,ED50 (Mus musculus [1]; [15]),ED50 (Mus musculus [2]),AD50 (Mus musculus [3]),Ki [4],Ratio Ki (Rattus norvegicus),Ki [5],ED50 (Mus musculus [6]),ED50 (Mus musculus [7]),AD50 (Mus musculus [8]),Activity (Mus musculus [1]),Activity (Mus musculus [6]),inhibition in vivo at 0.1 mg/kg (Mus musculus [9]),Activity (Mus musculus [10]),Activity (Mus musculus [11]),inhibition in vivo at 10 mg/kg (Mus musculus [12]),ED50 (Mus musculus [1]),inhibition in vivo at 0.2 mg/kg (Mus musculus [13]),inhibition in vivo at 0.05 mg/kg (Mus musculus [14])
Clc1cccc(-c2cc([C@H]3C[C@@H]4CC[C@H]3N4)cnc2Cl)c1,3.4 mg/kg,0.38 mg/kg,0.0022 mg/kg,30.5 nM,2000,0.013 nM,4.2 mg/kg,0.06 mg/kg,0.08 mg/kg,,,,,,,,,
c1cnc2cc3c(cc2n1)[C@@H]1CNC[C@H]3C1,,,,,,,,,,inactive,inactive,,,,,,,
COc1cccc(-c2cc([C@H]3C[C@@H]4CC[C@H]3N4)cnc2Cl)c1,0.7 mg/kg,0.7 mg/kg,0.029 mg/kg,558 nM,,0.019 nM,0.8 mg/kg,0.2 mg/kg,,,,0%,,,,,,
CN(C)c1cccc(-c2cc([C@H]3C[C@@H]4CC[C@H]3N4)cnc2Cl)c1,,3.3 mg/kg,0.02 mg/kg,1100 nM,,0.009 nM,,,0.56 mg/kg,,,,0%,0%,,,,
Clc1ncc([C@H]2C[C@@H]3CC[C@H]2N3)cc1-c1cccc(Br)c1,0.54 mg/kg,0.67 mg/kg,0.01 mg/kg,85 nM,,0.016 nM,2.2 mg/kg,0.11 mg/kg,0.22 mg/kg,,,,,,,,,
Fc1ccc(-c2cc([C@H]3C[C@@H]4CC[C@H]3N4)cnc2Cl)cc1,2.48 mg/kg,0.33 mg/kg,0.0005 mg/kg,309 nM,,0.017 nM,1.27 mg/kg,0.33 mg/kg,,,,30%,,,,,,
Nc1ccc(-c2cc([C@H]3C[C@@H]4CC[C@H]3N4)cnc2Cl)cc1,5 mg/kg,1.1 mg/kg,0.006 mg/kg,234 nM,,0.034 nM,4.5 mg/kg,0.52 mg/kg,,,,0%,,,,,,
Clc1ccc(-c2cc([C@H]3C[C@@H]4CC[C@H]3N4)cnc2Cl)cc1,2.6 mg/kg,0.89 mg/kg,0.001 mg/kg,209 nM,,0.039 nM,2 mg/kg,0.53 mg/kg,,,,10%,,,,,,
Clc1ncc([C@H]2C[C@@H]3CC[C@H]2N3)cc1-c1ccccc1,0.7 mg/kg,0.4 mg/kg,0.28 mg/kg,260 nM,,0.021 nM,1 mg/kg,0.35 mg/kg,,,,,,,30%,,,
Clc1ccc([C@@H]2C[C@H]3CC[C@@H]2N3)cn1 (stereo in doubt; (-)-1) [(+)-EPIBATIDINE],,,,,,,,,,,,,,,,0.0066 mg/kg,,
Fc1cccc(-c2cc([C@H]3C[C@@H]4CC[C@H]3N4)cnc2Cl)c1,1 mg/kg,0.19 mg/kg,0.0039 mg/kg,250 nM,,0.012 nM,0.43 mg/kg,0.07 mg/kg,0.086 mg/kg,,,,,,,,,
Nc1cccc(-c2cc([C@H]3C[C@@H]4CC[C@H]3N4)cnc2Cl)c1,0.34 mg/kg,0.31 mg/kg,0.00014 mg/kg,256 nM,,0.017 nM,0.3 mg/kg,0.03 mg/kg,0.026 mg/kg,,,,,,,,,
COc1ccc(-c2cc([C@H]3C[C@@H]4CC[C@H]3N4)cnc2Cl)cc1,2.36 mg/kg,0.79 mg/kg,0.01 mg/kg,175 nM,,0.022 nM,1.1 mg/kg,0.43 mg/kg,,,,,,,,,10%,
Clc1ccc([C@@H]2C[C@H]3CC[C@@H]2N3)cn1 (stereo in doubt; (+)-1) [(+)-EPIBATIDINE],0.0061 mg/kg,0.004 mg/kg,,,,,0.004 mg/kg,0.001 mg/kg,,,,,,,,,,
O=[N+]([O-])c1ccc(-c2cc([C@H]3C[C@@H]4CC[C@H]3N4)cnc2Cl)cc1,0.46 mg/kg,0.23 mg/kg,0.007 mg/kg,250 nM,,0.015 nM,0.38 mg/kg,0.24 mg/kg,,,,,,,,,,17%
O=[N+]([O-])c1cccc(-c2cc([C@H]3C[C@@H]4CC[C@H]3N4)cnc2Cl)c1,4.6 mg/kg,1.4 mg/kg,0.00025 mg/kg,229 nM,,0.008 nM,3.2 mg/kg,0.9 mg/kg,0.18 mg/kg,,,,,,,,,
CN1CCC[C@H]1c1cccnc1 [NICOTINE],1.3 mg/kg,1 mg/kg,,,,,0.65 mg/kg,0.5 mg/kg,,,,,,,,,,
